Screening data: PubChem, Sanford-Burnham Center for Chemical Genomics
SENP8 block-1: blocks the human protease SENP8. 330,000 compounds, 1.2% hits. purified SENP8, Z-RLRGG-aminoluciferin cleavage, luminescence. inhibition, % at 10 µM. Q96LD8. AID 2540; in the data active = inhibition above about 50%
SENP6 block: SENP6 protease inhibition; Recombinant SENP6 catalytic domain, aminoluciferin luminescence; inhibition, % at 10 µM; 330,000 compounds, 1.8% hits; AID 2599;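 active = inhibition above about 50% at the single tested dose, limit read from the data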
Target sequence (Q9GZR1 628-1112 limits assumed): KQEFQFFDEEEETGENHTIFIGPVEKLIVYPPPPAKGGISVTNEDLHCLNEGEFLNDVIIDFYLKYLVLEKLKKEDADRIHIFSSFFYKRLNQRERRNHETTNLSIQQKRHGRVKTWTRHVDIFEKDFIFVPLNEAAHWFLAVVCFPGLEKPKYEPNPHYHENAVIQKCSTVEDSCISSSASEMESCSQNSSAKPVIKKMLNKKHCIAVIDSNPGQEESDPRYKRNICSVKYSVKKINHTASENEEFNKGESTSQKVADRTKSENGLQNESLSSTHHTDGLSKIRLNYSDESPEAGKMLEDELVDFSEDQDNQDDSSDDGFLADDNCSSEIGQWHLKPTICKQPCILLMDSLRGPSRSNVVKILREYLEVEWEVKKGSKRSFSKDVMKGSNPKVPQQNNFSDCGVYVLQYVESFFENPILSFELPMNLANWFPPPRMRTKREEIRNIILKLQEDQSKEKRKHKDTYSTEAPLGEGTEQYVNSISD
SENP8 block-2: blocks human SENP8 cleavage of Nedd8 substrate | Q96LD8 | recombinant SENP8, Nedd8 substrate fluorescence | inhibition, % at 20 µM | 360,000 compounds, 0.64% hits | AID 602440; in the data active = inhibition mostly above about 40%, no sharp cut-off; inactive = mostly below about 27%
SENP7 block: inhibitors of human SENP7 protease | Q9BQF6 | recombinant SENP7, Z-RLRGG-aminoluciferin luminescence, 40 min | inhibition, % at 5 µM | 330,000 compounds, 1.5% hits;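 active = inhibition above about 50% at the single test dose, limit read from the data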
SENP1 inh: SENP1 (human) catalytic domain inhibition | 360,000 compounds, 0.21% hits | inhibition, % at 10 µM | Q9P0U3 | recombinant SENP1 catalytic domain, CyPet-SUMO1-YPet FRET cleavage;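 active = inhibition at least 30% at 10 µM, raw YFP signal under a set limit, fluorescence ratio 0.5 to 1.5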
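Material: hSENP1 catalytic domain, recombinant; medium: Tris pH 8 with BME, BSA, NP40 and catalase; compound: single concentration of 10 µM compound, 0.5% DMSO final; technique: FRET read of cyan and yellow fluorescence; timing: 50 min enzyme reaction, room temperature, light-protected; reagent: SFCypet-SUMO1-SFYpet substrate at 25 nM; control set: no-enzyme low, enzyme-DMSO high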
SENP8 conf-1: confirmation of human SENP8 protease inhibitors. shares compounds with SENP7 block. Recombinant SENP8, Z-RLRGG-aminoluciferin luminescence, 60 min. inhibition, % at 12.5 µM. 6,200 compounds, 40% hits. AID 488912;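 active = mean inhibition across replicates above about 50%, limit read from the data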
SENP6 confirm: human SENP6 inhibition, confirmed. shares compounds with SENP7 block. recombinant SENP6, Z-RLRGG-aminoluciferin luminescence. inhibition, % at 12.5 µM. 6,200 compounds, 58% hits
SENP7 conf: confirmation of human SENP7 protease inhibitors. shares compounds with SENP7 block. recombinant SENP7, Z-RLRGG-aminoluciferin luminescence, 40 min. inhibition, % at 12.5 µM. 6,200 compounds, 69% hits
Casp3 SENP sel: inhibits human caspase-3 in SENP selectivity test | inhibition, % at 12.5 µM | purified caspase-3, Z-DEVD-aminoluciferin luminescence, 60 min | shares compounds with SENP7 block | 6,200 compounds, 60% hits | AID 488918;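 active = mean inhibition above about 50%, limit read from the data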
Luc interf: luminescence interference (SENP counter-screen); shares compounds with SENP7 block; Pre-incubated SENP8/Z-RLRGG-aminoluciferin, luciferase luminescence interference; inhibition, % at 12.5 µM; 6,200 compounds, 39% hits;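 active = mean inhibition above about 50% when retested at one dose, limit read from the data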
SENP8 conf-2: SENP8 (human) inhibition, single concentration confirmation; AID 624319; inhibition, % at 25 µM; purified SENP8, Nedd8-AMC/pro-Nedd8 cleavage fluorescence, 30 min; shares compounds with SENP8 block-2; 1,400 compounds, 15% hits; in the data active = inhibition mostly above about 39%, no sharp cut-off; inactive = mostly below about 34%
SENP1 inh conf: SENP1 (human) inhibition, single concentration confirmation | shares compounds with SENP1 inh | recombinant SENP1, CyPet-SUMO1-YPet FRET cleavage | inhibition, % at 10 µM | 520 compounds, 34% hits | AID 651678; in the data active = inhibition mostly above about 35%, no sharp cut-off; inactive = mostly below about 32%
SENP1 kinetic: confirmation of human SENP1 SUMO protease inhibitors, kinetic | recombinant SENP1, CyPet-SUMO1-YPet FRET kinetic cleavage | shares compounds with SENP1 inh | inhibition, % at 10 µM | 520 compounds, 26% hits; in the data active = inhibition mostly above about 32%, no sharp cut-off; inactive = mostly below about 29%
A number is an active result; . = inactive; / = no result shown. In the library only some 2.5% were active in any assay of this set; here they are far more common.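 Rule for the calls, unless noted: active = mean inhibition above about 50% in the one-dose retest (limit read from the data); inactive = the rest.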

SMILES	SENP8 block-1	SENP6 block	SENP8 block-2	SENP7 block	SENP1 inh	SENP8 conf-1	SENP6 confirm	SENP7 conf	Casp3 SENP sel	Luc interf	SENP1 inh conf	SENP1 kinetic	others
Cc1ccc(C2(C)NC(=O)N(CC(=O)NCCN3C(=O)S/C(=C\c4cccnc4)C3=O)C2=O)cc1 (centres undefined)	/	/	.	/	.	/	/	/	/	/	/	/
Cc1cc2cc(C#N)c(SCC(=O)Nc3nonc3C)nc2cc1C	.	99	.	.	65	.	.	.	.	.	.	.
CN1C(=O)/C(=C\c2ccc(OC(=O)c3ccco3)cc2)SC1=S	.	74	.	72	44	.	.	.	.	.	.	.
O=c1[nH]c(/C=C/c2cccc3ccccc23)nc2ccccc12	.	.	.	.	.	/	/	/	/	/	/	/
CC1=CC(=C(C#N)c2nc3ccccc3s2)C=C(C)N1c1ccc(F)cc1	.	54	85	.	.	.	.	.	.	.	/	/	SENP8 conf-2=.
CC1CCN(c2ccc(NC(=O)c3ccc([N+](=O)[O-])o3)cc2)CC1	.	75	55	78	.	.	.	.	.	.	/	/	SENP8 conf-2=.
CN1C(=O)/C(=C/c2ccc(OC(=O)c3ccco3)cc2)SC1=S	75	73	.	79	46	.	.	.	.	.	.	.
CCc1nc2ccc(C(=O)NCCN3CCNC3=O)cn2c1N(C)Cc1ccc(OC)cc1	/	/	.	/	.	/	/	/	/	/	/	/
NS(=O)(=O)c1ccc(NC(=O)c2ccc3c(c2)CCCC3)cc1	.	.	.	.	.	/	/	/	/	/	/	/
CCN(CCNCC(O)COCc1ccc(Cl)cc1)c1cccc(C)c1 (centres undefined)	.	.	.	.	.	/	/	/	/	/	/	/
CC1=C(C(=O)Nc2cccc(C(=O)N3CCC(C(N)=O)CC3)c2)SCCO1	.	.	.	.	.	/	/	/	/	/	/	/
COc1ccc(NC(=O)C2=Cc3cccc(OC)c3OC2)cc1	.	.	.	.	.	/	/	/	/	/	/	/
O=C(c1ccc([N+](=O)[O-])cc1)N1CCC(n2nnc3cc(F)ccc32)CC1	.	.	.	.	.	/	/	/	/	/	/	/
O=C(Nc1ccc(N2CCCCC2)cc1)c1ccc([N+](=O)[O-])o1	74	87	38	93	.	.	90	100	85	.	/	/	SENP8 conf-2=.
OCCNC(=S)Nc1ccc2nsnc2c1	61	82	.	.	36	.	.	.	.	.	.	.
CCOC(=O)N1CCN(c2ccc(S(=O)(=O)N3CCC(C)CC3)cc2[N+](=O)[O-])CC1	.	.	.	.	.	/	/	/	/	/	/	/
O=C(N/N=C/c1ccc(N2CCOCC2)cc1)c1cccs1	63	74	.	76	32	67	69	92	90	70	.	.
Brc1ccccc1/C=N/Nc1ccccn1	.	.	.	86	44	.	.	.	.	.	.	.
CSc1nsc(SCC(=O)Nc2ccc(C(=O)O)cc2)n1	.	.	.	.	.	/	/	/	/	/	/	/
COc1cccc(CC(NC(C)=O)C(=O)NC2CCN(C(=O)c3ccc(Cl)cc3)CC2)c1OC (centres undefined)	.	.	.	.	.	/	/	/	/	/	/	/
O=C(Nc1ccc2c(c1)OCO2)C(=O)c1c[nH]c2ccccc12	.	.	.	81	31	.	.	79	75	.	.	32
COc1ccccc1N1C(C)=CC(=C(C#N)c2nc3ccccc3s2)C=C1C	.	61	67	.	.	.	.	.	.	.	/	/	SENP8 conf-2=.
